Data from ChEMBL document CHEMBL4004831, “Naphthalene diimide-polyamine hybrids as antiproliferative agents: Focus on the architecture of the polyamine chains” (Eur J Med Chem, 2017).
≈ marks a conversion by molar mass, not a printed value.

What was measured:
Homo sapiens = organism: Homo sapiens; assay: Stabilization of 5'Dabcyl/3'FAM labeled human telomeric sequence G-quadruplex DNA assessed as increase in melting temperature at 2.5 uM pretreated for 5 mins at 30 degreeC followed by 5 mins incubation at 95 degreeC by fluorescence assay
Summary of the method: (§1)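 FRET melting in LiP buffer (10 mM LiOH, 50 mM KCl, pH 7.0 with H3PO4), ex 488 nm, em 520 nm. Samples were held 5 min at 30 °C, heated at 1 °C/min to 95 °C, held 5 min, then re-annealed. Tm came from first derivatives; ΔTm = shift with ligand at 2.5; at least three runs.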

[1] = Stabilization of 5'Dabcyl/3'FAM labeled duplex DNA (unknown origin) assessed as increase in melting temperature at 2.5 uM pretreated for 5 mins at 30 degreeC followed by 5 mins incubation at 95 degreeC by fluorescence assay; summary of the method: as §1
[2] = molecular target: DNA topoisomerase 2-alpha (Homo sapiens, UniProt P11388); assay: Inhibition of human topoisomerase-2alpha-mediated relaxation of supercoiled pBR322 DNA after 1 hr by ethidium bromide staining based agarose gel electrophoresis
Summary of the method: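 Supercoiled pBR322 was incubated with compound (0.5–100) and 1 U human topoisomerase IIα in enzyme buffer for 1 h at 37 °C. Reactions were stopped with Tris/EDTA/NaCl loading buffer (pH 8.0) and run on 1% agarose in TAE with 0.1% SDS (4.9 V/cm, 90 min), then stained with ethidium bromide. IC50 is the concentration reducing relaxation activity by 50%.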

Thermus aquaticus = assay: Inhibition of Thermus aquaticus DNA polymerase-mediated amplification of fragment of pBR322 by PCR
Summary of the method: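 PCR amplification of a pBR322 fragment by Taq polymerase with increasing compound (0.25–40) for 25 cycles: 94 °C, 58 °C and 72 °C, 30 s each. Products were run on 2% agarose in 0.5X TBE (4.2 V/cm, 1.5 h) and stained with ethidium bromide. IC50 is the concentration halving activity; MIC is the lowest concentration that suppresses activity.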

DNA topoisomerase 2-alpha, sequence (P11388 whole entry): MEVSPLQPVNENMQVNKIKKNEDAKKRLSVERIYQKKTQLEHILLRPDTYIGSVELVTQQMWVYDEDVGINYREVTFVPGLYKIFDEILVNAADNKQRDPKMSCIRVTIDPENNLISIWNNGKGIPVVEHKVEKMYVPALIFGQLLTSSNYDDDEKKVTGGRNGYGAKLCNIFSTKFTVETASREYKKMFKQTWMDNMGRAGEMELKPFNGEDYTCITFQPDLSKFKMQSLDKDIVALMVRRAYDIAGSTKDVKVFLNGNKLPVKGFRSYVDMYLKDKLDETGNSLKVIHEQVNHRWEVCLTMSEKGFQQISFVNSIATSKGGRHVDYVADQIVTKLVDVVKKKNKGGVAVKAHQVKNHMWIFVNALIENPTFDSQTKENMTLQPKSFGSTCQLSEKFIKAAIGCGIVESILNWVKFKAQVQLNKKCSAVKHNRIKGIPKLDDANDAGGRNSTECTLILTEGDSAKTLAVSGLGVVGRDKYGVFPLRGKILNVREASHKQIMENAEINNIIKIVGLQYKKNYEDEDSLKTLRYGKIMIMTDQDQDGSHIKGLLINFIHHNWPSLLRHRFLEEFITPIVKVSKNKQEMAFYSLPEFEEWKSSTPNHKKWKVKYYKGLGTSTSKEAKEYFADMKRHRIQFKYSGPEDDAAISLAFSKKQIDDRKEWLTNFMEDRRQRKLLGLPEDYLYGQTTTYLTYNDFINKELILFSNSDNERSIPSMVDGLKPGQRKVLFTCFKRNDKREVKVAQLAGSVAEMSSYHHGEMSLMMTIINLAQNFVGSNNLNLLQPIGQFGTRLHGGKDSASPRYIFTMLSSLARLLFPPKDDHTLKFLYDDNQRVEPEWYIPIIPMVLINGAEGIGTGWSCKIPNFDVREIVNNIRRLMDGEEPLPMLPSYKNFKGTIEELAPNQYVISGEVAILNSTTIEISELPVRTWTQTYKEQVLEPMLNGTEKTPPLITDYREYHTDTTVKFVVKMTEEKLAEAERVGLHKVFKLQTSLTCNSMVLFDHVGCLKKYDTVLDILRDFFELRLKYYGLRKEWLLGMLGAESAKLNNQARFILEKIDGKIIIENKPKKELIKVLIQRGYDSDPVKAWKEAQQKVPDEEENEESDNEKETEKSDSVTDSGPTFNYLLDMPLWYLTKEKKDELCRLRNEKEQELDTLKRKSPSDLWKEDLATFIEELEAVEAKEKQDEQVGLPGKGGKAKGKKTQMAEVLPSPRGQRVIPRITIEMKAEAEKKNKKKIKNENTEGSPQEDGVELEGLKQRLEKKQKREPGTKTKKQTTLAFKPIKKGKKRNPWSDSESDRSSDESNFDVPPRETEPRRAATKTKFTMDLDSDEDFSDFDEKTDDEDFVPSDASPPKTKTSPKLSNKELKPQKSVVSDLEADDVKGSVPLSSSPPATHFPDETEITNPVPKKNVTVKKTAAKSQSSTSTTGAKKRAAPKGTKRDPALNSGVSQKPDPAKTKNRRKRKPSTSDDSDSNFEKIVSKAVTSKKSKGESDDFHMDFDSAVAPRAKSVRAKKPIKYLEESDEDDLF

Structure (SMILES)	ΔTm (Homo sapiens)	ΔTm [1]	IC50 [2]	MIC (Thermus aquaticus)
COc1ccccc1CNCCCN1C(=O)c2ccc3c4c(ccc(c24)C1=O)C(=O)N(CCCNCCCNCCCN)C3=O	16.3 °C	12.2 °C	–	–
COc1ccc(CNCCCN2C(=O)c3ccc4c5c(ccc(c35)C2=O)C(=O)N(CCCNCCCCNCCCN)C4=O)c(OC)c1OC	13.1 °C	12.6 °C	–	–
COc1ccccc1CNCCCN1C(=O)c2ccc3c4c(ccc(c24)C1=O)C(=O)N(CCCNCc1ccccc1OC)C3=O	20.5 °C	8.4 °C	6 µM	10 µM (≈ 6.21 µg/mL)
